From ChEMBL document CHEMBL4706641, “Novel Carboline Fungal Histone Deacetylase (HDAC) Inhibitors for Combinational Treatment of Azole-Resistant Candidiasis” (J Med Chem, 2021)
In brackets after ≈: the same amount, converted by molar mass. Activity calls are given as the source filed them.

How the values were obtained:
Candida albicans [1] = test: Synergistic antifungal activity against azole-resistant Candida albicans assessed as potentiation of ITC antifungal activity by measuring ITC incubated for 48 hrs in presence of fluconazole by checkerboard microdilution assay; type: functional
Candida albicans [2] = test: microbe, parasite or virus in culture; type: functional, 0304103
Candida albicans [3] = test: Synergistic antifungal activity against Candida albicans 0304103 incubated for 48 hrs in presence of fluconazole by microdilution assay; type: functional
Summary of the method: (§1)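 Checkerboard broth microdilution per CLSI M27-A3 (modified), clinical Candida isolates. Exponential cells in RPMI 1640 (MOPS-buffered) at 10³ cells/mL; fluconazole 0.25–64 μg/mL crossed with test compound 2–64 μg/mL (final). 48 h at 35 °C; OD630 read with background subtracted. MIC80 = 80% growth inhibition; FICI ≤0.5 synergy, >4 antagonism.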

Candida albicans [4] = test: Synergistic antifungal activity against azole-resistant Candida albicans assessed as potentiation of VRC antifungal activity by measuring VRC incubated for 48 hrs in presence of fluconazole by checkerboard microdilution assay; type: functional
Candida albicans [5] = test: Antifungal activity against Candida albicans 0304103 incubated for 48 hrs by microdilution assay; type: functional; summary of the method: as §1
Candida albicans [6] = test: Synergistic antifungal activity against Candida albicans 0304103 assessed as potentiation of fluconazole antifungal activity by measuring FICI incubated for 48 hrs in presence of fluconazole by checkerboard microdilution assay; type: functional; summary of the method: as §1
Candida albicans [7] = test: Synergistic antifungal activity against Candida albicans 4108 assessed as fluconazole MIC incubated for 48 hrs in presence of fluconazole by microdilution assay (reference value: fluconazole alone MIC = >[…] ug/ml); type: functional
Candida albicans [8] = test: Synergistic antifungal activity against Candida albicans 9172 assessed as fluconazole MIC incubated for 48 hrs in presence of fluconazole by microdilution assay (reference value: fluconazole alone MIC = >[…] ug/ml); type: functional
Pichia kudriavzevii [9] = test: Synergistic antifungal activity against Candida krusei 10153 assessed as fluconazole MIC incubated for 48 hrs in presence of fluconazole by microdilution assay (reference value: fluconazole alone MIC = […] ug/ml); type: functional
Candida albicans [10] = test: Synergistic antifungal activity against Candida albicans 4108 incubated for 48 hrs in presence of fluconazole by microdilution assay; type: functional; summary of the method: as §1
Candida albicans [11] = test: Antifungal activity against Candida albicans 9884 incubated for 48 hrs by microdilution assay; type: functional; summary of the method: as §1
Candida albicans [12] = test: Synergistic antifungal activity against Candida albicans 9884 incubated for 48 hrs in presence of fluconazole by microdilution assay; type: functional; summary of the method: as §1
Candida albicans [13] = test: Antifungal activity against Candida albicans 10061 incubated for 48 hrs by microdilution assay; type: functional; summary of the method: as §1
Candida albicans [14] = test: Synergistic antifungal activity against Candida albicans 9884 assessed as fluconazole MIC incubated for 48 hrs in presence of fluconazole by microdilution assay (reference value: fluconazole alone MIC = >[…] ug/ml); type: functional
Pichia kudriavzevii [15] = test: Synergistic antifungal activity against Candida krusei 10153 incubated for 48 hrs in presence of fluconazole by microdilution assay; type: functional; summary of the method: as §1
Candida albicans [16] = test: Antifungal activity against Candida albicans 9172 incubated for 48 hrs by microdilution assay; type: functional; summary of the method: as §1
Candida albicans [17] = test: Synergistic antifungal activity against Candida albicans 10061 assessed as fluconazole MIC incubated for 48 hrs in presence of fluconazole by microdilution assay (reference value: fluconazole alone MIC = >[…] ug/ml); type: functional
Candida albicans [18] = test: Synergistic antifungal activity against Candida albicans 10061 incubated for 48 hrs in presence of fluconazole by microdilution assay; type: functional; summary of the method: as §1
Candida albicans [19] = test: Synergistic antifungal activity against Candida albicans 9172 incubated for 48 hrs in presence of fluconazole by microdilution assay; type: functional; summary of the method: as §1
Pichia kudriavzevii [20] = test: Antifungal activity against Candida krusei 10153 incubated for 48 hrs by microdilution assay; type: functional; summary of the method: as §1
Candida albicans [21] = test: Antifungal activity against Candida albicans 4108 incubated for 48 hrs by microdilution assay; type: functional; summary of the method: as §1
Candida albicans [22] = test: Antifungal activity against Candida albicans 0304103 at 64 ug/ml incubated for 48 hrs by microdilution assay; type: functional, organism-based; settings: dose 64.0 µg/ml
Summary of the method: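 Checkerboard microdilution adapted from CLSI M27-A3. Exponential-phase cells resuspended at 10³ cells/mL in RPMI 1640 buffered with 0.165 M MOPS. Final concentrations were fluconazole 0.25–64 μg/mL and test compound 2–64 μg/mL. Plates were held 48 h at 35 °C and read at OD630 with background subtracted. MIC80 was used, and the FICI cut-offs were synergy ≤0.5 and antagonism >4.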

Candida albicans [23] = test: Effect on CDR2 mRNA expression in Candida albicans 0304103 at 32 ug/ml incubated for 24 hrs by RT-PCR analysis; type: functional; settings: dose 32.0 µg/ml
Summary of the method: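 C. albicans 0304103 was started at 1 × 10⁶ cells/mL and treated with DMSO control, fluconazole 32 μg/mL, test compound 32 μg/mL, or both. Cultures were held in YEPD at 35 °C for 24 h, then total RNA was extracted and reverse-transcribed. Real-time PCR ran 40 cycles. Fold change was calculated by 2^−ΔΔCt against ACT1.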

Candida albicans [24] = test: Inhibition of biofilm formation in Candida albicans 0304103 at 2 to 32 ug/ml incubated for 24 hrs by XTT reduction assay; type: functional, organism-based; settings: dose 2-32 µg/ml
Summary of the method: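 C. albicans 0304103 at 1.0 × 10⁶ CFU/mL in RPMI 1640 was allowed to adhere for 90 min at 37 °C, then washed with PBS. Fresh medium was added with fluconazole 2–32 μg/mL and/or test compound 0.12–64 μg/mL, followed by 24 h at 37 °C. Biofilm was measured semiquantitatively by XTT reduction at OD490. Three independent experiments were run.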

Candida albicans [25] = test: Induction of morphological changes in Candida albicans assessed as reduction in morphological conversion from yeast to hypha forms at 32 ug/ml incubated for 3 hrs by inverse fluorescence microscopy; type: functional, organism-based; settings: dose 32.0 µg/ml
Summary of the method: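 Exponential-phase C. albicans were suspended in Spider medium ([…], 2% NaHCO₃, […]) at 2 × 10⁶ cells/mL. Drugs were added alone or combined, with DMSO as control. After 3 h at 37 °C, cells were imaged by inverted fluorescence microscopy. Three independent experiments were run.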

Candida albicans [26] = test: (§2) Antifungal activity against Candida albicans 0304103 infected in ICR mouse model of candidiasis assessed as reduction in morphological changes of budded-to-hyphal transition at 1 mg/kg, ip dosed 24 hrs post infection and measured after 5 days by H and E staining based microscopical analysis; type: functional, organism-based; settings: time 5.0 day
Candida albicans [27] = test: as §2, with “fungal invasion by measuring clusters” for “morphological changes”, “fungal infiltration in renal pelvis” for “budded-to-hyphal transition”; type: functional, organism-based; settings: time 5.0 day
Candida albicans [28] = test: Antifungal activity against Candida albicans 0304103 infected in ICR mouse model of candidiasis assessed as reduction in kidney fungal burden at 1 mg/kg, ip dosed 24 hrs post infection and measured after 5 days; type: functional, organism-based; settings: time 5.0 day
Cryptococcus neoformans = test: Antifungal activity against Cryptococcus neoformans; type: functional
[29] = Candida albicans, 0304103, time 48 hrs, read-out: MIC80
[30] = Candida albicans, 0304103, read-out: MIC80

SMILES | fractional inhibitory concentration index (FICI) (Candida albicans [1]) | MIC80 (Candida albicans [2]; [29]) [µg/mL] | MIC80 (Candida albicans [3]) [µg/mL] | fractional inhibitory concentration index (FICI) (Candida albicans [4]) | MIC80 (Candida albicans [5]; [30]) [µg/mL] | fractional inhibitory concentration index (FICI) (Candida albicans [6]) | other results
O=C(Cc1ccc(OCCCn2c3c(c4ccc(Cl)cc42)CCNC3)cc1)NO | 0.035 | 1 (≈ 2.42 µM) | 2 | 0.035 | 64 (≈ 155 µM) | 0.047 | 
O=C(Cc1ccc(OCCCn2c3c(c4c(Br)cccc42)CCNC3)cc1)NO | 0.035 | 0.25 (≈ 0.545 µM) | 4 | 0.035 | > 64 | 0.066 | 
CN1CCc2c(c3ccccc3n2Cc2ccc(C(=O)NO)cc2)C1 [TUBASTATIN A] |  |  |  |  |  |  | MIC80 (Candida albicans [7]): 0.5 µg/mL; MIC80 (Candida albicans [8]): 0.5 µg/mL; MIC80 (Pichia kudriavzevii [9]): 32 µg/mL; MIC80 (Candida albicans [10]): 8 µg/mL; MIC80 (Candida albicans [11]): > 64 µg/mL; MIC80 (Candida albicans [12]): 4 µg/mL; MIC80 (Candida albicans [13]): > 64 µg/mL; MIC80 (Candida albicans [14]): 1 µg/mL; MIC80 (Pichia kudriavzevii [15]): 64 µg/mL; MIC80 (Candida albicans [16]): > 64 µg/mL; MIC80 (Candida albicans [17]): 0.5 µg/mL; MIC80 (Candida albicans [18]): 2 µg/mL; MIC80 (Candida albicans [19]): 16 µg/mL; MIC80 (Pichia kudriavzevii [20]): > 64 µg/mL; MIC80 (Candida albicans [21]): > 64 µg/mL
O=C(Cc1ccc(OCCCn2c3c(c4cc(F)ccc42)CCNC3)cc1)NO | 0.035 | 2 (≈ 5.03 µM) | 2 | 0.035 | > 64 | 0.062 | 
Cc1ccc2c(c1)c1c(n2CCCOc2ccc(CC(=O)NO)cc2)CNCC1 | 0.035 | 1 (≈ 2.54 µM) | 4 | 0.035 | > 64 | 0.078 | 
O=C(Cc1ccc(OCCCn2c3c(c4ccc(F)cc42)CCNC3)cc1)NO | 0.035 | 1 (≈ 2.52 µM) | 2 | 0.035 | > 64 | 0.047 | 
COc1cccc2c3c(n(CCCOc4ccc(CC(=O)NO)cc4)c12)CNCC3 | 0.035 | 1 (≈ 2.44 µM) | 2 | 0.035 | > 64 | 0.047 | 
OC(Cn1cncn1)(Cn1cncn1)c1ccc(F)cc1F [FLUCONAZOLE] |  |  |  |  | > 64 |  | Activity (Candida albicans [22]): inactive; Activity (Candida albicans [23]): inactive; inhibition (Candida albicans [24]): inactive; MIC80 (Candida albicans [11]): > 64 µg/mL; Activity (Candida albicans [25]): inactive; Activity (Candida albicans [26]): inactive; Activity (Candida albicans [27]): inactive; MIC80 (Candida albicans [13]): > 64 µg/mL; MIC80 (Candida albicans [16]): > 64 µg/mL; Activity (Candida albicans [28]): inactive; MIC80 (Pichia kudriavzevii [20]): 64 µg/mL (≈ 209 µM); MIC80 (Candida albicans [21]): > 64 µg/mL
O=C(Cc1ccc(OCCCn2c3c(c4c(Cl)cccc42)CCNC3)cc1)NO | 0.035 | 0.5 (≈ 1.21 µM) | 2 | 0.035 | > 64 | 0.039 | 
O=C(Cc1ccc(OCCCn2c3c(c4ccccc42)CCNC3)cc1)NO | 0.035 | 0.5 (≈ 1.32 µM) | 4 | 0.035 | > 64 | 0.07 | 
COc1ccc2c(c1)c1c(n2CCCOc2ccc(CC(=O)NO)cc2)CNCC1 | 0.035 | 0.5 (≈ 1.22 µM) | 8 | 0.035 | > 64 | 0.13 | 
O=C(Cc1ccc(OCCCn2c3c(c4cc(Br)ccc42)CCNC3)cc1)NO | 0.035 | 0.25 (≈ 0.545 µM) | 2 | 0.035 | 64 (≈ 140 µM) | 0.035 | 
Clc1ccc(OCCCn2c3c(c4cc(Cl)ccc42)CCNC3)cc1.O=C(O)C(F)(F)F |  |  |  |  |  |  | MIC80 (Cryptococcus neoformans): 0.25 µg/mL
O=C(CCCCCCC(=O)Nc1ccccc1)NO [VORINOSTAT] |  |  |  |  |  |  | MIC80 (Candida albicans [2]; 48 h): 0.25 µg/mL (≈ 0.946 µM); MIC80 (Candida albicans [5]): >64 µg/mL
O=C(Cc1ccc(OCCCn2c3c(c4ccc(Br)cc42)CCNC3)cc1)NO | 0.035 | 0.5 (≈ 1.09 µM) | 2 | 0.035 | > 64 | 0.039 | 
